According to ChEMBL document CHEMBL1287652, “QSAR modeling, synthesis and bioassay of diverse leukemia RPMI-8226 cell line active agents” (2010):

Test: Antitumor activity against human […] cells at 10 uM after 48 hrs by sulforhodamine B assay relative to control
Format: functional
Procedure, shortened: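 NCI panel lines were grown in RPMI-1640 with 5% FBS and 2 mM L-glutamine and seeded at 5000–40,000 cells/well according to doubling time. After 24 h at 37 °C, 5% CO2, one dose from a DMSO stock was added for 48 h. Cells were TCA-fixed (10% final adherent, 16% suspension), SRB-stained and read at 515 nm. Percent growth is relative to untreated control.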

Row | SMILES | inhibition at 10 µM [%]
1 | [3H]N1C(=O)[C@@]2(c3ccccc31)N(C)C[C@@H](c1ccc(OC)cc1)[C@@]21Cc2ccccc2C1=O | 33.2
2 | [3H]C([3H])([3H])N1C(=O)[C@@]2(c3ccccc31)N(C)C[C@@H](c1ccc(Cl)cc1)[C@@]21Cc2ccccc2C1=O | 86.6
3 | CCn1c(S)n[n+]2c(N)c(C#N)c(-c3ccc(N4CCOCC4)cc3)c(C#N)c12 | 24.9
4 | O=C(Nc1ccc(Cl)c(Cl)c1)Nc1ccccc1SCCCSc1ccccc1NC(=O)Nc1ccc(Cl)c(Cl)c1 | 108
5 | O=C(Nc1ccccc1)c1c(-c2ccc(Cl)cc2)cc(-c2ccccc2)nc1Nc1ccc(Cl)cc1 | 53
6 | Cc1ccc(NC(=O)c2c(-c3ccc(Cl)cc3)cc(-c3ccccc3)nc2N)cc1 | 71
7 | O=C(N/C(=C\c1ccccc1OCCOc1ccccc1/C=C(\NC(=O)c1ccccc1)C(=O)N1CCOCC1)C(=O)N1CCOCC1)c1ccccc1 | 9.15
8 | [3H]N1C(=O)[C@@]2(c3ccccc31)N(C)C[C@@H](c1cccs1)[C@@]21Cc2ccccc2C1=O | 10.9
9 | CN1C/C(=C\c2cccs2)C(=O)[C@@]2(C1)[C@H](c1cccs1)CN(C)[C@]21C(=O)N(C)c2ccccc21 | 89.4
10 | O=C(Nc1ccccc1)c1c(-c2ccc(Cl)cc2)cc(-c2ccccc2)nc1Nc1ccccc1 | 15
11 | CN1C/C(=C\c2ccc(Cl)cc2)C(=O)[C@@]2(C1)[C@H](c1ccc(Cl)cc1)CN(C)[C@]21C(=O)Nc2ccccc21 | 61.5
12 | Cc1ccc(NC(=O)c2c(-c3ccc(Cl)cc3)cc(-c3ccccc3)nc2N2CCCCC2)cc1 | 24
13 | Nc1nc(-c2ccccc2)cc(-c2ccc(Cl)cc2)c1C(=O)Nc1ccccc1 | 46
14 | Cc1ccc(NC(=O)c2c(-c3ccc(Cl)cc3)cc(-c3ccccc3)nc2N2CCOCC2)cc1 | 39
15 | CN1CCN(C(=O)/C(=C/c2ccccc2OCCOc2ccccc2/C=C(\NC(=O)c2ccccc2)C(=O)N2CCN(C)CC2)NC(=O)c2ccccc2)CC1 | 14.7
16 | O=C(Nc1ccccc1)c1c(-c2ccc(Cl)cc2)cc(-c2ccccc2)nc1N1CCCCC1 | 13
17 | [3H]C([3H])([3H])N1C(=O)[C@@]2(c3ccccc31)N(C)C[C@@H](c1cccs1)[C@@]21Cc2ccccc2C1=O | 12.1

Row | SMILES | inhibition at 10 µM [%]
18 | COc1ccc([C@@H]2C(c3ccccc3)=NN(c3cccc(Cl)c3)[C@]23CCSc2ccccc2C3=O)cc1 | 34.3
19 | Cc1ccc(NC(=O)c2c(-c3ccc(Cl)cc3)cc(-c3ccccc3)nc2Nc2ccc(Cl)cc2)cc1 | 58
20 | [3H]C([3H])([3H])N1C(=O)[C@@]2(c3ccccc31)N(C)C[C@@H](c1ccc(OC)cc1)[C@@]21Cc2ccccc2C1=O | 82.3
21 | CN1C/C(=C\c2ccc(Cl)cc2)C(=O)[C@@]2(C1)[C@H](c1ccc(Cl)cc1)CN(C)[C@]21C(=O)N(C)c2ccccc21 | 62
22 | COc1ccc(/C=C2\CN(C)C[C@]3(C2=O)[C@H](c2ccc(OC)cc2)CN(C)[C@]32C(=O)Nc3ccccc32)cc1 | 79.3
23 | O=C(N/C(=C\c1ccccc1OCCOc1ccccc1/C=C(\NC(=O)c1ccccc1)C(=O)N1CCCCC1)C(=O)N1CCCCC1)c1ccccc1 | 18.3
24 | COc1ccc(-c2c3c([nH]c(=S)c2C#N)-c2ccccc2SCC3)cc1 | 0.96
25 | Cn1c(S)n[n+]2c(N)c(C#N)c(-c3ccc(N4CCOCC4)cc3)c(C#N)c12 | 11.9
26 | O=C1c2ccccc2SCC[C@@]12[C@H](c1ccc(Cl)cc1)C(c1ccccc1)=NN2c1cccc(Cl)c1 | 33.2
27 | O=C(Nc1ccc(Cl)cc1)/C(=C/c1ccccc1OCCOc1ccccc1/C=C(\NC(=O)c1ccccc1)C(=O)Nc1ccc(Cl)cc1)NC(=O)c1ccccc1 | 6.03
28 | COc1ccc(Nc2nc(-c3ccccc3)cc(-c3ccc(Cl)cc3)c2C(=O)Nc2ccc(C)cc2)cc1 | 79
29 | COc1ccc(Nc2nc(-c3ccccc3)cc(-c3ccc(Cl)cc3)c2C(=O)Nc2ccccc2)cc1 | 30
30 | COc1nc(-c2cccs2)cc2c1c(=O)oc1ccccc12 | 9.11
31 | [3H]N1C(=O)[C@@]2(c3ccccc31)N(C)C[C@@H](c1ccc(Cl)cc1)[C@@]21Cc2ccccc2C1=O | 63.4
32 | O=C(Nc1ccccc1)c1c(-c2ccc(Cl)cc2)cc(-c2ccccc2)nc1N1CCOCC1 | 51
33 | O=C1c2ccccc2SCC[C@@]12[C@H](c1cccs1)C(c1ccccc1)=NN2c1cccc(Cl)c1 | 29.8
